Source: PubChem (The Scripps Research Institute Molecular Screening Center)
An excerpt weighted towards active compounds, which were near 4.3% of everything screened.
OX1R antag-1: antagonists of human orexin 1 receptor (OX1R). inhibition, % at 6.6 µM. Orexin/Hypocretin receptor type 1 (Homo sapiens), O43613. 330,000 compounds, 1.8% hits. AID 485270, 2010. OX1R-expressing cells, FRET antagonist read-out; in the data active means inhibition mostly above about 38%, no sharp cut-off; inactive means mostly below about 40%;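 further: 0% = agonist challenge alone and 100% = reference antagonist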
TAAR1 antagonist: human TAAR1 antagonists, primary screen, Fluo-8 calcium fluorescence, CHO RD-HGA16 cells | inhibition, % at 3 µM | AID 624466, 2012 | antagonist | 360,000 compounds, 1.5% hits | Trace amine-associated receptor 1 (Homo sapiens), Q96RJ0;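 active means inhibition above a per-plate cutoff, the mean inhibition of test compounds on that plate plus 3 SD, cut at about 49% in these data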;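 further: 0% = DMSO plus EC80 beta-PEA response and 100% = DMSO alone without agonist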
Target sequence (Q96RJ0 whole entry, looked up): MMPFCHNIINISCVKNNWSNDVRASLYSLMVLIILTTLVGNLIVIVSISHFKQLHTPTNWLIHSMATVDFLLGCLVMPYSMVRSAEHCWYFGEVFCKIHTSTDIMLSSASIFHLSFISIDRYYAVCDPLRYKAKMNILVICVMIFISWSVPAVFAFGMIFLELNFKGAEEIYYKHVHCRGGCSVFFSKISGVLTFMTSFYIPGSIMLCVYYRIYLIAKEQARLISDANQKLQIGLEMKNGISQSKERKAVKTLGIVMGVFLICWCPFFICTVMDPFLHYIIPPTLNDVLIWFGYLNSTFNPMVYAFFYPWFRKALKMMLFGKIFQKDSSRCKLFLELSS
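Assay system: RD-HGA16 CHO cells with stable hTAAR1 and Gα16 / Reagent: EC80 β-phenethylamine stimulus / Doses: 3 µM, single point / Timing: dye loading 75 min at 37 °C, then 30 min room temperature / Measured by: Fluo-8 intracellular calcium dye fluorescence, real-time kinetic reads / Controls: vehicle wells and EC80 agonist wells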
GalR3 antagonist: GalR3 antagonists in HEK293 cells, primary screen, cell-based, fluorescence readout; inhibition, % at 3 µM; HEK293 GalR3-CNG cAMP membrane potential fluorescence; galR3 body fused to GalR1 C-terminus; Galanin receptor type 3 (Homo sapiens), O60755; 360,000 compounds, 0.44% hits; AID 651719, 2012;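 active means inhibition above the screen-wide average plus 3 SD, cut at about 13% in these data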;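 further: forskolin and galanin both at EC90 stimulate the cells; cAMP rise reported by CNG channel membrane potential dye signal; 0% = forskolin plus galanin with DMSO and 100% = forskolin alone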
CHO parental Ca: ATP-evoked calcium signal inhibitors, parental CHO, primary screen, counter-screen for OX1R antagonist project, cell-based, fluorescence, Fluo-8 calcium dye; parental CHO-K1, ATP-induced calcium, Fluo-8 fluorescence; AID 463079, 2010; 330,000 compounds, 0.63% hits; inhibition, % at 5.6 µM;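 active means inhibition above that plate's mean sample inhibition plus 3 SD, cut at about 26% in these data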;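 further: 0% = ATP-challenged DMSO wells and 100% = DMSO wells without ATP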
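Material: parental CHO cells / Compound: single nominal dose of 5.6 µM per compound / Signal: Fluo-8 fluorescence / Replicates: singlicate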
OX1R antag-2: OX1R (HCRTR1) antagonists, primary screen, fluorescence, CHO/OX1R cells, Fluo-8 calcium, orexin A; Fluo-8 calcium fluorescence; inhibition, % at 5 µM; 330,000 compounds, 0.43% hits; AID 434989, 2010;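 active means inhibition above its plate's threshold, mean inhibition of all tested compounds on the plate plus 3 SD, cut at about 37% in these data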;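 further: 0% = orexin A challenge wells and 100% = SB-334867-A antagonist wells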
TAAR1 ag: human TAAR1 agonists, primary screen, Fluo-8 calcium fluorescence, CHO RD-HGA16 cells; 360,000 compounds, 0.99% hits; activation, % at 3 µM; Trace amine-associated receptor 1 (Homo sapiens), Q96RJ0; vehicle wells 0%, saturating PEA agonist 100%;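 active means activation above the mean activation of all test compounds in the run plus 3 SD, cut at about 38% in these data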
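Assay system: CHO-derived RD-HGA16 cells with stable Gα16 and human TAAR1; timing: 17-24 h seeding, 75 min 37 °C dye, 30 min RT; read-out: % activation from peak over basal fluorescence ratio, DMSO-to-PEA scaled; measured by: kinetic Fluo-8 calcium fluorescence; benchmarks: low control DMSO, high control PEA (EC100); doses: 3 µM single concentration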
The depositor's hits bear a star; . = no result shown.

SMILES	OX1R antag-1	TAAR1 antagonist	GalR3 antagonist	CHO parental Ca	OX1R antag-2	TAAR1 ag
COc1ccc2[nH]c3c4c(ccc3c2c1)C(=O)C=CC4=O	.	77*	-11	.	.	44*
O=C(Cc1ccccc1)NNc1c2ccccc2nc2ccccc12	31	9	-6	-19	-12	1
Cc1scc(C(=O)N/N=C/c2ccc([N+](=O)[O-])o2)c1C	51*	-19	-1	-5	-18	1
CC(=O)Nc1ccc(N/C(N)=N/c2nc(C)cc(C)n2)cc1	8	0	2	-15	-18	1
N#Cc1c(-c2cccc([N+](=O)[O-])c2)nc2n(c1=O)CCS2	40	1	-8	2	-11	4
O=S(=O)(c1ccc(F)cc1)N1CCCC1	14	11	-2	4	-13	0
Cc1ccc(NC(=O)c2cc(-c3cccc(O)c3)on2)cc1C	38*	52*	.	21	13	4
Cc1nn(-c2ccccc2)nc1C(=O)Nc1cccc(C(=O)NC2CC2)c1	.	60*	-8	.	.	11
CC(=O)C(Cc1ccccc1)NC(=O)CN1c2cccc3cccc(c23)S1(=O)=O (stereo not drawn)	1	22	-7	-18	-37	10
Cc1ccc(/C=N\NC(=O)c2cc([N+](=O)[O-])cc([N+](=O)[O-])c2)o1	65*	-8	0	-10	-25	4
COCCCNC(=O)/C(C#N)=C/c1c(N2CCN(C)CC2)nc2ccccn2c1=O	47*	-7	-7	-7	-19	0
COc1ccc(S(=O)(=O)Oc2c(OC)cc(C(=S)N3CCOCC3)cc2OC)cc1	12	4	-11	-16	-18	2
OC[C@@H]1CN(Cc2cccc3ccccc23)C[C@H](n2cnc3c(NCc4ccco4)ncnc32)O1	.	65*	-8	.	.	20
O=C1N[C@@H](Cc2ccccc2)COC(=O)[C@H](Cc2ccc(F)cc2)C/C=C\C[C@@H]1CC(=O)N(CCO)Cc1ccccc1	19	25	-2	-27	-24	12
CCN(CC)c1ccc(NC(=O)c2cc3c(OC)cccc3[nH]2)cc1	40*	-13	-12	-25	-6	-4
O=C(CCCCCNc1nc(=S)[nH]c2ccccc12)N1CCN(c2ccccn2)CC1	10	43	-5	-19	2	20
Cc1cnc(NC(=O)c2cc(-c3ccccc3)nn2-c2ccccc2)s1	.	1	-3	.	.	0
N/C(=N\OC(=O)COc1ccc2ccccc2c1)c1ccccn1	41	23	-3	-12	-17	48*
COc1cc(C2c3cc4c(cc3OC(NCc3ccccc3)C2C)OCO4)cc(OC)c1OC (stereo not drawn)	.	1	2	.	.	8
Cc1ccc(S(=O)(=O)N2CCC(C(=O)OCC(=O)N(C)C3CCCCC3)CC2)cc1C	3	-10	-4	-9	-33	0
O=C(Nc1ccc(Cl)cc1)Nc1cccnc1	11	40	-3	2	-7	48*
COCC(=O)N(C)C[C@H]1Oc2ncc(Br)cc2C(=O)N([C@@H](C)CO)C[C@H]1C	.	1	-8	.	.	5
CCN1C(=C2C(=O)c3ccccc3C2=O)C=Cc2ccccc21	62*	13	-4	-6	-12	4
CCOC(=O)Sc1nc2ncncc2[nH]1	.	-8	-6	.	.	2
